Measurements from ChEMBL document CHEMBL1121726, “Pyrazolopyrimidine nucleosides. 12. Synthesis and biological activity of certain pyrazolo[3,4-d]pyrimidine nucleosides related to adenosine” (1981).
Active and inactive are the calls of the source. The rule behind the calls is not given here.

Assays:
[1] = system: L1210; assay: Increase in life span of tumor L1210 leukemic mice 1-5 days after 25 mg/kg administered; assay type: functional, Mus musculus
How it was run: (§1)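 Mice bearing L1210 or P388 leukemia were injected with drug at the listed dose per injection on the listed days after tumor-cell inoculation. ILS was the percentage increase in life span of treated mice over untreated tumor-bearing controls.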

[2] = system: L1210; assay: Toxicity against L1210 leukemic cells 1-5 days after administration of 25 mg/kg of the compound; Yes; assay type: functional, organism-based; set-up: dose 25 mg/kg; conditions: Mus musculus
How it was run: (§2)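 Mice bearing L1210 or P388 leukemia were injected at the stated dose per injection on the listed days after tumor-cell inoculation. Host toxicity scores whether higher doses on the same schedule caused drug-induced shortening of life span: y = yes, n = no, nt = no higher dose tested.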

[3] = system: L1210; assay: Increase in life span of tumor L1210 leukemic mice 1-5 days after 200 mg/kg administered; assay type: functional, Mus musculus; how it was run: as §1
[4] = system: P388; assay: Toxicity against P388 leukemic cells 1-9 days after administration of 6 mg/kg of the compound; y= Yes; assay type: functional, organism-based; set-up: dose 6 mg/kg; conditions: Mus musculus
How it was run: (§3)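 Host toxicity was scored in leukemia-bearing mice as drug-induced shortening of life span when higher doses were given on the same schedule: y = yes, n = no, nt = no higher dose tested.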

[5] = system: L1210; assay: In vitro inhibition of growth of L1210 mouse leukemic cells; assay type: functional; conditions: read-out: ID50 (the source's name)
How it was run: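 L1210 cells grown in static suspension culture in Fischer's medium for leukemic cells of mice, exposed to a range of test-compound concentrations. Growth rate measured over 3 days.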

[6] = system: P388; assay: Increase in life span of tumor P388 leukemic mice 1-9 days after 6 mg/kg administered; assay type: functional, Mus musculus; how it was run: as §1
[7] = system: L1210; assay: Toxicity against L1210 leukemic cells 1-5 days after administration of 200 mg/kg of the compound; nt= No higher dose tested; assay type: functional, organism-based; set-up: dose 200 mg/kg; conditions: Mus musculus; how it was run: as §3
[8] = system: L1210; assay: Number of mice surviving 1-5 days after 200 mg/kg administered; 2/6; assay type: functional, Mus musculus
[9] = system: L1210; assay: Number of mice surviving 1-5 days after 25 mg/kg administered; 1/12; assay type: functional, Mus musculus
[10] = system: P388; assay: Toxicity against P388 leukemic cells 1,5,9 days after administration of 100 mg/kg of the compound; Yes; conditions: Mus musculus
[11] = system: P388; assay: Increase in life span of tumor P388 leukemic mice 1,5,9 days after 100 mg/kg administered
[12] = system: L1210; assay: […] against L1210 leukemic cells 1-5 days after administration of 12.5 mg/kg of the compound; Yes; conditions: Mus musculus
[13] = system: L1210; assay: Increase in life span of tumor L1210 leukemic mice 1-5 days after 12.5 mg/kg administered; assay type: functional, Mus musculus; how it was run: as §1
[14] = system: L1210; assay: Toxicity against L1210 leukemic cells 1-5 days after administration of 400 mg/kg of the compound; nt= No higher dose tested; assay type: functional, organism-based; set-up: dose 400 mg/kg; conditions: Mus musculus; how it was run: as §2
[15] = system: L1210; assay: Increase in life span of tumor L1210 leukemic mice 1-5 days after 400 mg/kg administered; assay type: functional, Mus musculus; how it was run: as §1
[16] = system: L1210; assay: Number of mice surviving 1 day after 133 mg/kg administered; 1/6; assay type: functional, Mus musculus
[17] = system: L1210; assay: Toxicity against L1210 leukemic cells 1 day after administration of 133 mg/kg of the compound; No; assay type: functional, organism-based; set-up: dose 133 mg/kg; conditions: Mus musculus; how it was run: as §2
[18] = system: P388 (Mus musculus); assay: Increase in life span of tumor P388 leukemic mice 1-9 days after 9.3 mg/kg administered
[19] = system: P388; assay: Toxicity against P388 leukemic cells 1-9 days after administration of 25 mg/kg of the compound; No; assay type: functional, organism-based; set-up: dose 25 mg/kg; conditions: Mus musculus; how it was run: as §2
[20] = system: L1210; assay: Increase in life span of tumor L1210 leukemic mice 1 day after 133 mg/kg administered; assay type: functional, Mus musculus; how it was run: as §1
[21] = system: P388; assay: Increase in life span of tumor P388 leukemic mice 1-9 days after 25 mg/kg administered; assay type: functional, Mus musculus
[22] = system: L1210; assay: Increase in life span of tumor L1210 leukemic mice 1-9 day after 200 mg/kg administered; assay type: functional, Mus musculus; how it was run: as §1
[23] = system: L1210; assay: Toxicity against L1210 leukemic cells 1-9 days after administration of 200 mg/kg of the compound; Yes; assay type: functional, organism-based; set-up: dose 200 mg/kg; conditions: Mus musculus; how it was run: as §2
[24] = system: L1210; assay: Toxicity against L1210 leukemic cells 1-5 days after administration of 200 mg/kg of the compound; Yes; assay type: functional, organism-based; set-up: dose 200 mg/kg; conditions: Mus musculus; how it was run: as §2
[25] = system: L1210; assay: Increase in life span of tumor L1210 leukemic mice 1-5 day after 200 mg/kg administered; assay type: functional, Mus musculus; how it was run: as §1
[26] = system: L1210; assay: […] against L1210 leukemic cells 1-5 days after administration of 50 mg/kg of the compound; Yes; assay type: functional, organism-based; set-up: dose 50 mg/kg; conditions: Mus musculus
[27] = system: L1210; assay: Increase in life span of tumor L1210 leukemic mice 1-5 day after 50 mg/kg administered; assay type: functional, Mus musculus; how it was run: as §1
[28] = system: L1210; assay: […] against L1210 leukemic cells 1-5 days after administration of 400 mg/kg of the compound; No higher dose tested; assay type: functional, organism-based; set-up: dose 400 mg/kg; conditions: Mus musculus
[29] = system: L1210; assay: Increase in life span of tumor L1210 leukemic mice 1-5 day after 400 mg/kg administered; assay type: functional, Mus musculus; how it was run: as §1
[30] = system: L1210; assay: Increase in life span of tumor L1210 leukemic mice 1-9 days after 400 mg/kg administered; assay type: functional, Mus musculus; how it was run: as §1
[31] = system: L1210; assay: Toxicity against L1210 leukemic cells 1-9 days after administration of 400 mg/kg of the compound; No higher dose tested; assay type: functional, organism-based; set-up: dose 400 mg/kg; conditions: Mus musculus; how it was run: as §2

What does the source list for `OC[C@H]1OC(n2ncc3c(NCc4ccccc4)ncnc32)[C@H](O)[C@@H]1O` (stereo not given in full)?
ILS [1]: 3; Toxicity [2]: Active

How did the ILS [3] turn out when `NC(=O)c1nn(C2O[C@H](CO)[C@@H](O)[C@H]2O)c2ncnc(N)c12` (stereo not given in full) was run?
The ILS was 136.

And the Toxicity [4]?
The Toxicity was “No higher dose tested”.

What about the IC50 [5] of the same compound?
Its IC50 is 100 nM.

And the ILS [6]?
The ILS was 90.

And the Toxicity [7]?
The Toxicity was “No higher dose tested”.

What about the Cures [8] of the same compound?
The Cures was 2.

`N/C(=N\O)c1nn(C2O[C@H](CO)[C@@H](O)[C@H]2O)c2ncnc(N)c12` (stereo not given in full) was tested. Which Cures [9] did it give?
Its Cures is 1.

What about the IC50 [5] of the same compound?
Its IC50 is 180 nM.

And the ILS [1]?
The ILS was 78.

What about the Toxicity [2] of the same compound?
The Toxicity was “Active”.

What about the Toxicity [10] of the same compound?
Its Toxicity is “Active”.

And the ILS [11]?
Its ILS is 33.

For `OC[C@H]1OC(n2ncc3c(NO)ncnc32)[C@H](O)[C@@H]1O` (stereo not given in full), which IC50 [5] is on record?
The IC50 was 10000 nM.

And the Toxicity [12]?
The Toxicity was “Active”.

What about the ILS [13] of the same compound?
Its ILS is 14.

What does the source list for `COC(=N)c1nn(C2O[C@H](CO)[C@@H](O)[C@H]2O)c2ncnc(N)c12` (stereo not given in full)?
Toxicity [14]: No higher dose tested; ILS [15]: 64

With `Nc1ncnc2c1ncn2[C@@H]1O[C@H](CO)[C@@H](O)[C@H]1O` [ADENOSINE] as the compound, how does the IC50 [5] read?
Its IC50 is 400 nM.

And the Cures [16]?
Its Cures is 1.

What about the Toxicity [17] of the same compound?
The Toxicity was “Not toxic”.

What about the ILS [18] of the same compound?
The ILS was 24.

And the Toxicity [19]?
Its Toxicity is “Not toxic”.

And the ILS [20]?
Its ILS is 48.

And the ILS [21]?
The ILS was 54.

With `OC[C@H]1OC(n2ncc3cncnc32)[C@H](O)[C@@H]1O` (stereo not given in full) as the compound, how does the IC50 [5] read?
Its IC50 is greater than 100000 nM.

And the ILS [22]?
The ILS was -3.

What about the Toxicity [23] of the same compound?
The Toxicity was “Active”.

`CSc1ncnc2c1cnn2C1O[C@H](CO)[C@@H](O)[C@H]1O` (stereo not given in full) was tested. Which IC50 [5] did it give?
Its IC50 is 9000 nM.

And the Toxicity [24]?
Its Toxicity is “Active”.

What about the ILS [25] of the same compound?
Its ILS is 19.

What does the source list for `CN(C)/C=N/c1ncnc2c1cnn2C1O[C@H](CO)[C@@H](O)[C@H]1O` (stereo not given in full)?
IC50 [5]: 600 nM; Toxicity [26]: Active; ILS [27]: 12

For `COc1ncnc2c1cnn2C1O[C@H](CO)[C@@H](O)[C@H]1O` (stereo not given in full), which Toxicity [28] is on record?
Its Toxicity is “No higher dose tested”.

What about the ILS [29] of the same compound?
Its ILS is 12.

How did the ILS [30] turn out when `OC[C@H]1OC(n2ncc3c(NCc4ccco4)ncnc32)[C@H](O)[C@@H]1O` (stereo not given in full) was run?
The ILS was 6.

And the IC50 [5]?
Its IC50 is greater than 100000 nM.

What about the Toxicity [31] of the same compound?
Its Toxicity is “No higher dose tested”.
